In brackets after ≈: the same amount, converted by molar mass. Activity calls are given as the source filed them. The calls are words filed in the database; no cut-off is given here.
Tests used:
Type in all cases: functional, cell-based
HeLa [1] = experiment: Cytotoxicity against human HeLa cells at 0.1 to 10 ug/ml by MTT assay
Method in brief: (§1)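 MTT viability read-out on L5178Y, HeLa and PC12 cells over 0.1-10 µg/mL, with EC50 values given in µg/mL; a positive control was run alongside. Other details follow an earlier protocol.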

PC-12 [2] = experiment: Cytotoxicity against rat PC12 cells at 0.1 to 10 ug/ml by MTT assay; method in brief: as §1
L5178Y [3] = experiment: Cytotoxicity against mouse L5178Y cells at 0.1 to 10 ug/ml by MTT assay; method in brief: as §1
L5178Y [4] = experiment: Cytotoxicity against mouse L5178Y cells by MTT assay; method in brief: as §1
PC-12 [5] = experiment: Cytotoxicity against rat PC12 cells by MTT assay; method in brief: as §1
HeLa [6] = experiment: Cytotoxicity against human HeLa cells by MTT assay; method in brief: as §1

CC(O)C(O)/C=C/C=C/C(=O)O[C@@H]1C=C2COC(=O)[C@]2(O)[C@@]2(C)CCCC(C)(C)[C@H]12 (stereo in doubt; 9)
Activity (HeLa [1]): inactive | Activity (PC-12 [2]): inactive | Activity (L5178Y [3]): inactive

CC1(C)CCC[C@@]2(C)[C@H]1[C@H](OC(=O)/C=C/C=C/C(=O)O)C=C1COC(=O)[C@@]12O
EC50 (L5178Y [4]): 5.3 µg/mL (≈ 13.6 µM) | EC50 (PC-12 [5]): > 10 µg/mL | EC50 (HeLa [6]): > 10 µg/mL

CC1(C)C[C@H](O)C[C@@]2(C)[C@H]1[C@H](O)C=C1COC(=O)[C@@]12O
Activity (HeLa [1]): inactive | Activity (PC-12 [2]): inactive | Activity (L5178Y [3]): inactive

CC1=CC(=O)[C@H]2C(C)(C)C[C@H](O)C[C@]2(C)[C@H]1CO
Activity (HeLa [1]): inactive | Activity (PC-12 [2]): inactive | Activity (L5178Y [3]): inactive

CC1=CC(=O)[C@H]2C(C)(C)[C@@H](O)CC[C@]2(C)[C@@]1(O)CO
Activity (HeLa [1]): inactive | Activity (PC-12 [2]): inactive | Activity (L5178Y [3]): inactive

CC1=CC(=O)[C@H]2C(C)(C)[C@@H](O)CC[C@]2(C)[C@H]1CO
Activity (HeLa [1]): inactive | Activity (PC-12 [2]): inactive | Activity (L5178Y [3]): inactive

CC(O)C(O)/C=C/C=C/C(=O)O[C@@H]1C=C2COC(=O)[C@]2(O)[C@@]2(C)CCCC(C)(C)[C@H]12 (stereo in doubt; 8)
Activity (HeLa [1]): inactive | Activity (PC-12 [2]): inactive | Activity (L5178Y [3]): inactive

CC1(C)CCC[C@@]2(C)[C@H]1[C@H](OC(=O)/C=C/C=C/C=O)C=C1COC(=O)[C@@]12O [USTUSOLATE E]
EC50 (L5178Y [4]): 0.6 µg/mL (≈ 1.6 µM) | EC50 (PC-12 [5]): 7.2 µg/mL (≈ 19.2 µM) | EC50 (HeLa [6]): 5.9 µg/mL (≈ 15.8 µM)

CC1=CC(=O)[C@H]2C(C)(C)C[C@H](O)C[C@]2(C)[C@@]1(O)CO
Activity (HeLa [1]): inactive | Activity (PC-12 [2]): inactive | Activity (L5178Y [3]): inactive

C/C=C/C=C/C=C/C(=O)O[C@@H]1C=C2COC(=O)[C@]2(O)[C@@]2(C)CCCC(C)(C)[C@H]12
EC50 (L5178Y [4]): 1.9 µg/mL (≈ 4.92 µM) | EC50 (PC-12 [5]): > 10 µg/mL | EC50 (HeLa [6]): 7.5 µg/mL (≈ 19.4 µM)
